The record followed here is ChEMBL document CHEMBL1125920, “Synthesis and biological activity of 5-alkyl-1,7,8-trisubstituted-6-fluoroquinoline-3-carboxylic acids” (1991).

For test [1], the system named is Enterobacter cloacae. As to the kind of experiment: Antibacterial activity against gram negative organism, […] (MA2646). The test is classed as functional.
Test [2] has as its system Escherichia coli. As to the kind of experiment: Antibacterial activity was determined against gram negative organism, E. coli(vogel). The test is classed as functional. The procedure, abridged:
(§1)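 MIC by standard microtitration against a panel of 10 representative Gram-negative and Gram-positive organisms; values reported in µg/mL.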

The test system of test [3] is Klebsiella pneumoniae. The test is described as follows: Antibacterial activity was determined against gram negative organism, K. pneumoniae (MGH-2). The test is classed as functional. The essentials:
as §1

Test [4] deals with Pseudomonas aeruginosa. As to the kind of experiment: Antibacterial activity was determined against gram negative organism, Pseudomonas aeruginosa (UI-18). It counts as functional. The procedure, abridged: as §1
For test [5], the system named is Bacteria. The test is described as follows: Antibacterial activity was determined against gram negative organism, Providencia rettgeri. (M1771). It counts as functional. The essentials: as §1
The test system of test [6] is Streptococcus pneumoniae. As to the kind of experiment: Antibacterial activity was determined against gram positive organism, Streptococcus pneumoniae (SV-1). The test is classed as functional. The essentials: as §1
Test [7] relates to Enterococcus faecalis. The test is described as follows: Antibacterial activity was determined against gram positive organism, Streptococcus faecalis (MGH-2). It counts as functional. The procedure, abridged:
as §1

Test [8] relates to Streptococcus pyogenes. As to the kind of experiment: Antibacterial activity was determined against gram positive organism, Streptococcus pyogenes (C203). The test is classed as functional. The procedure, abridged: as §1
Test [9] has as its system Staphylococcus aureus. As to the kind of experiment: Antibacterial activity was determined against gram positive organism, Staphylococcus aureus (H228). It counts as functional. The procedure, abridged:
as §1

Test [10] relates to Staphylococcus aureus. The test is described as follows: Antibacterial activity was determined against gram positive organism, Staphylococcus aureus (UC76). The test is classed as functional. The essentials: as §1
A short description of test [11]: MIC ratio measured as the mean MICs of gram-negative bacteria. It counts as functional. The procedure, abridged: (§2)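 Geometric mean of the MICs (µg/mL) over the Gram-negative or the Gram-positive strains of the 10-organism microtitration panel, calculated separately for each class.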
A short description of test [12]: MIC ratio measured as the mean MICs of gram-positive bacteria. It counts as functional. The essentials:
as §2

Test [13] addresses DNA gyrase (Escherichia coli) (UniProt P0AES6+P0AES4).
The test system of test [14] is Mus musculus. As to the kind of experiment: In vivo subcutaneous protective dose was determined in female charles river CD-1 mice infected with Streptococcus pneumoniae. The test is classed as functional. The following applies: sc, read-out: PD50. The essentials:
(§3)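 Acute lethal systemic infection model in mice; drug given by subcutaneous injection; potency read out as median protective dose (PD50), in mg/kg.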

Test [15] deals with Mus musculus. The test is described as follows: In vivo oral protective dose was determined in female charles river CD-1 mice infected with Escherichia coli (vogel). It counts as functional. The conditions noted are these: Mus musculus, po; read-out: PD50. The essentials:
(§4)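 Acute lethal systemic infection model in mice; drug given orally by gavage; potency read out as median protective dose (PD50), in mg/kg.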

Test [16] relates to Mus musculus. The test is described as follows: In vivo oral protective dose was determined in female charles river CD-1 mice infected with Streptococcus pneumoniae. The test is classed as functional. The conditions noted are these: read-out: PD50. The essentials:
as §4

Test [17] deals with Mus musculus. As to the kind of experiment: In vivo subcutaneous protective dose was determined in female charles river CD-1 mice infected with Escherichia coli (vogel). The test is classed as functional. The conditions noted are these: sc, read-out: PD50. The essentials:
as §3

Structures are written as SMILES. ≈ marks a conversion by molar mass, not a printed value.

For orientation: MIC means the smallest concentration in the dilution series that meets the test's criterion for growth inhibition. Lower therefore signals greater potency. `CCn1cc(C(=O)O)c(=O)c2cc(F)c(N3CCC(N)C3)c(F)c21` (stereo unspecified): the minimum inhibitory concentration (MIC) in test [1] is 0.1 µg/mL (≈ 0.296 µM); in test [2], 0.1 µg/mL (≈ 0.296 µM); in test [3], 0.2 µg/mL (≈ 0.593 µM); in test [4], 0.4 µg/mL (≈ 1.19 µM); in test [5], 0.2 µg/mL (≈ 0.593 µM); in test [6], 0.4 µg/mL (≈ 1.19 µM). The minimum inhibitory concentration (MIC) in [7] was 0.4 µg/mL (≈ 1.19 µM); in test [8], 0.2 µg/mL (≈ 0.593 µM); in test [9], 0.4 µg/mL (≈ 1.19 µM); in test [10], 0.1 µg/mL (≈ 0.296 µM). In addition, the values for the Ratio in test [11] and in test [12] were 0.17 and 0.27, respectively. In test [13], this compound showed a DNA cleavage of 2.5 µg/mL.

For the compound `CCNCC1CCN(c2cc3c(c(C)c2F)c(=O)c(C(=O)O)cn3CC)C1` (stereo unspecified), the MIC in test [1] stood at 3.1 µg/mL (≈ 8.26 µM); in test [2], 1.6 µg/mL (≈ 4.26 µM); in [3], 6.3 µg/mL (≈ 16.8 µM); in test [4] it was 25 µg/mL (≈ 66.6 µM); in [5], 12.5 µg/mL (≈ 33.3 µM); in [6], 0.8 µg/mL (≈ 2.13 µM). Besides, the MIC was found to be 1.6 µg/mL (≈ 4.26 µM) in test [7], 1.6 µg/mL (≈ 4.26 µM) in test [8], 1.6 µg/mL (≈ 4.26 µM) in test [9] and 0.4 µg/mL (≈ 1.07 µM) in test [10]. Moreover, the figures for the Ratio in test [11] and in test [12] were 6.28 and 1.06, respectively. This compound gave a DNA cleavage in test [13] of 3 µg/mL.

In the case of `CCn1cc(C(=O)O)c(=O)c2cc(F)c(N3CCNCC3)c(F)c21`, the MIC amounted to 0.1 µg/mL (≈ 0.296 µM) in [1]; 0.1 µg/mL (≈ 0.296 µM) in test [2]; 0.1 µg/mL (≈ 0.296 µM) in test [3]; 0.8 µg/mL (≈ 2.37 µM) in test [4]; 0.2 µg/mL (≈ 0.593 µM) in [5]; 3.1 µg/mL (≈ 9.19 µM) in test [6]. Moreover, the minimal inhibitory concentration (MIC) is 1.6 µg/mL (≈ 4.74 µM) in test [7], 3.1 µg/mL (≈ 9.19 µM) in test [8], 1.6 µg/mL (≈ 4.74 µM) in test [9] and 0.4 µg/mL (≈ 1.19 µM) in test [10]. Further, the figures for the Ratio in [11] and in [12] were 0.17 and 0.27, respectively. The compound also came in with a DNA cleavage in test [13] of 2.5 µg/mL.

For `O=C(O)c1cn(C2CC2)c2c(F)c(N3CCNCC3)c(F)cc2c1=O`, the minimal inhibitory concentration (MIC) in [1] worked out at 0.05 µg/mL (≈ 0.143 µM); in test [5], 0.1 µg/mL (≈ 0.286 µM). Besides, the ED50 was 29 mg/kg in test [14], 0.45 mg/kg in test [15], 59 mg/kg in [16] and 0.25 mg/kg in [17]. Further, the Ratio in test [11] amounted to 0.076; in test [12] it was 0.4. In addition, the DNA cleavage in test [13] was determined as 0.5 µg/mL.

As to `CCNCC1CCN(c2cc3c(c(C)c2F)c(=O)c(C(=O)O)cn3-c2ccc(F)cc2F)C1` (stereo unspecified), the minimal inhibitory concentration (MIC) in test [1] amounted to 0.8 µg/mL (≈ 1.74 µM); in test [2], 0.4 µg/mL (≈ 0.871 µM); in test [3] it was 0.8 µg/mL (≈ 1.74 µM); in test [4] it was 3.1 µg/mL (≈ 6.75 µM); in test [5], 1.6 µg/mL (≈ 3.48 µM); in test [6], 0.025 µg/mL (≈ 0.0544 µM). The MIC in test [7] turned out to be 0.2 µg/mL (≈ 0.435 µM); in test [8] it was 0.025 µg/mL (≈ 0.0544 µM); in test [9], 0.1 µg/mL (≈ 0.218 µM); in test [10], 0.025 µg/mL (≈ 0.0544 µM). Besides, the Ratio came to 1.05 in test [11] and 0.05 in test [12]. Besides, the DNA cleavage in [13] worked out at 0.75 µg/mL.

As to `O=C(O)c1cn(C2CC2)c2cc(N3CCNCC3)c(F)cc2c1=O` [CIPROFLOXACIN], the ED50 worked out at 19 mg/kg in test [14], 1 mg/kg in test [15], 100 mg/kg in test [16] and 0.25 mg/kg in test [17]. Moreover, the MIC in [4] was found to be 0.4 µg/mL (≈ 1.21 µM); in [5], 0.05 µg/mL (≈ 0.151 µM); in [7] it was 0.8 µg/mL (≈ 2.41 µM); in test [8], 0.8 µg/mL (≈ 2.41 µM); in [10], 0.2 µg/mL (≈ 0.604 µM).

With `CCn1cc(C(=O)O)c(=O)c2c(C)c(F)c(N3CC(C)NC(C)C3)cc21` (stereo unspecified), the minimum inhibitory concentration (MIC) was 0.4 µg/mL (≈ 1.11 µM) in test [1]; 0.2 µg/mL (≈ 0.553 µM) in test [2]; 0.8 µg/mL (≈ 2.21 µM) in test [3]; 3.1 µg/mL (≈ 8.58 µM) in test [4]; 1.6 µg/mL (≈ 4.43 µM) in test [5]; 1.6 µg/mL (≈ 4.43 µM) in test [6]. Moreover, the minimal inhibitory concentration (MIC) was 1.6 µg/mL (≈ 4.43 µM) in [7], 3.1 µg/mL (≈ 8.58 µM) in test [8], 1.6 µg/mL (≈ 4.43 µM) in test [9] and 0.2 µg/mL (≈ 0.553 µM) in test [10]. The Ratio in test [11] was found to be 0.79; in test [12], 1.2. Besides, in test [13], the DNA cleavage was 8.8 µg/mL.

As to `CCNCC1CCN(c2cc3c(cc2F)c(=O)c(C(=O)O)cn3CC)C1` (stereo unspecified), the minimum inhibitory concentration (MIC) was found to be 0.4 µg/mL (≈ 1.11 µM) in test [1]; 0.1 µg/mL (≈ 0.277 µM) in test [2]; 0.4 µg/mL (≈ 1.11 µM) in [3]; 3.1 µg/mL (≈ 8.58 µM) in test [4]; 1.6 µg/mL (≈ 4.43 µM) in [5]; 0.2 µg/mL (≈ 0.553 µM) in test [6]. Moreover, the minimal inhibitory concentration (MIC) in [7] is 0.2 µg/mL (≈ 0.553 µM); in test [8], 0.1 µg/mL (≈ 0.277 µM); in test [9] it was 0.2 µg/mL (≈ 0.553 µM); in test [10], 0.1 µg/mL (≈ 0.277 µM). In addition, the values for the Ratio in [11] and in [12] were 0.6 and 0.15, respectively. Besides, the DNA cleavage in test [13] was determined as 2.5 µg/mL.
